Screening data: PubChem BioAssay, The Scripps Research Institute Molecular Screening Center
M5 ag: CHRM5 agonism in calcium assay. CHO-K1 hM5 cells, Fluo-8 calcium fluorescence; 0% DMSO wells, 100% maximal acetylcholine response. activation, % at 3 µM. actives 0.19% (n = 360,000);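 active means activation above the run's mean over test compounds plus 3 SD, cut at about 23% in these data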;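 further: signal is peak over basal fluorescence ratio across the kinetic read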
Target sequence (P08912 whole entry, looked up): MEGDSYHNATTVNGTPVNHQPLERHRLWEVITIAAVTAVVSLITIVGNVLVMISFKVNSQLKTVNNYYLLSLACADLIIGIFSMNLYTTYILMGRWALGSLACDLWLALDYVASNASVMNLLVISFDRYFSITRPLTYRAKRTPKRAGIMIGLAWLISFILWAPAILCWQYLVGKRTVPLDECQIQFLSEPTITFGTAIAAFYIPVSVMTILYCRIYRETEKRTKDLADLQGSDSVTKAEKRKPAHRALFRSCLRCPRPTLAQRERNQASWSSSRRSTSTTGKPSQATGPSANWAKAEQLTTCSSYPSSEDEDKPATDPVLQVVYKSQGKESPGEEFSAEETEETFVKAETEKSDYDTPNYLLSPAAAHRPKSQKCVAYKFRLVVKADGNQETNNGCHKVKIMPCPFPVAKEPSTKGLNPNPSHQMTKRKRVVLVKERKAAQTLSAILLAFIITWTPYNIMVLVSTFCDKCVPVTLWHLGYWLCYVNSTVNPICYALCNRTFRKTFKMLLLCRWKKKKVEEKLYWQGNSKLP
M5 antag: CHRM5 antagonism in calcium assay; CHO-hM5 cells, Fluo-8 calcium fluorescence, ACh EC80; inhibition, % at 3 µM; actives 0.59% (n = 360,000); P08912; AID 624040;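 active means inhibition above a per-plate cutoff, the mean of that plate's test compounds plus 3 SD, cut at about 27% in these data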;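 further: 0% = acetylcholine EC80 with DMSO and 100% = DMSO without agonist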
CHRM4 antagonist: antagonists of human muscarinic M4 receptor (CHRM4); inhibition, % at 3 µM; P08173; CHO-hM4 cells, ACh EC80, Fluo-8 calcium fluorescence; actives 0.73% (n = 360,000); AID 624125;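 active means inhibition above its plate's cutoff, the mean inhibition of sample wells plus 3 SD, cut at about 27% in these data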;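 further: 0% = acetylcholine EC80 with DMSO and 100% = DMSO without agonist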
CHRM4 PAM: CHRM4 positive allosteric modulation | actives 0.4% (n = 360,000) | activation, % at 3 µM | P08173 | CHO-K1 hM4/Gqi5, Fluo-8 calcium fluorescence, ACh EC20; 0% = ACh EC20, 100% = maximal ACh;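 active means activation above its plate's cutoff, the mean activation of sample wells plus 3 SD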
M5 PAM: CHRM5 positive allosteric modulation; P08912; CHO-K1 hM5, Fluo-8 calcium, ACh EC20 PAM; 0% = ACh EC20, 100% = ACh EC100; activation, % at 3 µM; actives 0.3% (n = 360,000); AID 624038;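 active means activation above the run cutoff, the mean activation of all test compounds plus 3 SD, cut at about 18% in these data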
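Replicates: One well per compound, no replicates | System: Human M5 receptor in CHO-K1 cells | Benchmarks: Low control EC20 acetylcholine (0%), high control EC100 acetylcholine (100%) | Probe or stimulus: Acetylcholine, EC20 level | Times: Fluo-8 loading 80 min at 37 °C plus 30 min room temperature | Signal: Intracellular calcium via Fluo-8 fluorescence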
CHRM4 agonist: agonists of human muscarinic M4 receptor (CHRM4); CHO-K1 hM4/Gqi5, Fluo-8 calcium fluorescence; vehicle 0%, full acetylcholine response 100%; activation, % at 3 µM; actives 0.14% (n = 360,000);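 active means activation above the run mean over all test wells plus 3 SD, cut at about 32% in these data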;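 further: peak over basal fluorescence ratio per well then scaled between controls; 0% = DMSO wells and 100% = acetylcholine at EC100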
Numbers without * were called inactive. Sampled rows, rich in hits. Any-hit rate of the full collection: about 1.9%.

SMILES | M5 ag | M5 antag | CHRM4 antagonist | CHRM4 PAM | M5 PAM | CHRM4 agonist
Cc1ccc(NC(=O)N2CCC(NC(=O)C(C)(C)C)CC2)cc1 | -5 | 0 | -6 | 9 | 42* | 0
CC(C)(C)OC(=O)NCCCCCNC(=O)c1nc[nH]c1C(=O)NCc1ccc(CNC(=O)OC(C)(C)C)cc1 | 2 | 33* | 54* | -17 | -38 | 34*
Cc1cccc2sc(NC(=O)C3CCN(S(=O)(=O)c4cc([N+](=O)[O-])ccc4Cl)CC3)nc12 | 4 | 20 | 29* | -24 | -11 | 11
CC(=O)OCc1c(C(F)(F)F)nn(C)c1Oc1ccccc1 | -1 | 7 | -13 | 15 | 19* | 22
CCN(Cc1ccccc1)C(=O)c1ccc(C(=O)N(CC)Cc2ccccc2)cc1 | -3 | 28* | 9 | -6 | -9 | 5
COC(=O)[C@@H](NCc1cccc(CN([C@H](C(=O)OC)C(C)C)S(C)(=O)=O)c1)C(C)C | -1 | 7 | -6 | 7 | -7 | 3
O=C(C1CSC2(c3ccc(F)cc3)CCC(=O)N12)N1CCCCCC1 (stereo not drawn) | -5 | 3 | -5 | 1 | -7 | 1
Cc1ccc(-c2nc3ccccc3c(=O)n2N)cc1 | 8 | -9 | 0 | -3 | -3 | 8
O=C(NNC1=Nc2cccc3cccc1c23)c1ccccc1Br | 3 | 8 | 6 | -3 | -8 | 2
c1ccc(C(c2ccccc2)c2noc(CN3CCN(CC4CC4)CC3)n2)cc1 | -18 | 24 | 31* | -24 | -33 | 1
Cc1cc(C)nc(/N=C(\N)Nc2ccc(SC(F)F)cc2)n1 | 35* | 15 | 55* | -64 | -37 | 96*
Cc1ccc2c(c1)cc1c(=O)n(CC(=O)NCCCc3ccccc3)nc(C)n12 | 3 | 4 | 32* | -10 | -11 | 19
Cc1cc(NC(=O)COC(=O)C2CCCN2C(=O)c2cccs2)no1 (stereo not drawn) | -1 | -12 | -7 | 2 | 32* | 2
Cc1ccc(NC(=O)CN(C)CC(=O)Nc2cccc(F)c2)cc1S(=O)(=O)N1CCCCCC1 | 4 | 12 | 6 | -10 | -12 | 12
CCOc1ccc(C(=O)NCc2ccccn2)cc1 | 0 | 0 | 1 | 31* | 3 | 1
Cc1ccc2c(c1)oc(=O)n2CC(=O)c1ccccc1 | -1 | -4 | 10 | -1 | -1 | 1
CN(CC(=O)Nc1ccc(C#N)cc1)CC(=O)Nc1ccc(N2CCOCC2)cc1 | 1 | 4 | 1 | -4 | -2 | 2
CN(C)CC/C=C1/c2cc(F)ccc2Sc2ccc(Cl)cc21 | -19 | 99* | 96* | -16 | -29 | 4
COc1ccc(Br)cc1/C(C)=N/NC1=NCCN1 | 47* | 30* | 2 | -9 | -17 | 11
CC(=O)Nc1ccc(CN2CCCCCCC2)cc1 | -3 | 9 | -1 | -6 | -2 | 0
COC(=O)c1cc(CNC(=O)Cc2ccsc2)ccc1OC | -2 | 10 | 98* | -22 | -3 | -1
O=NN(CCc1ccncc1)c1ccc(OCc2ccccc2)cc1 | -5 | 34* | 12 | -11 | -25 | 13
CCc1ccc(CNc2ccc3c(c2)ncn3C(C)(C)C)cc1 | -5 | 9 | -18 | -2 | -11 | 4
COc1ccc(C(=O)Nc2cccnc2)cc1S(=O)(=O)N1CCOCC1 | 0 | 11 | -4 | 4 | 20* | 1
O=C(Nc1nnc(-c2ccco2)o1)C1CC1 | 6 | -8 | -4 | 13 | 23* | 2
COc1cccc(OC)c1OCCCc1c(C)n[nH]c1C | 1 | -11 | 4 | 29* | 2 | 1
CCn1c(SCC(=O)c2cc(OC)ccc2OC)nnc1-c1ccncc1 | 2 | 1 | 10 | 2 | 4 | -1
CCc1ccc(-c2csc(NC(=O)C3CC(=O)N(c4ccc5c(c4)OCCO5)C3)n2)cc1 (stereo not drawn) | 2 | -1 | -3 | 30* | -12 | 5
